# Test results as given in ChEMBL document CHEMBL3351733, “Inhibition of the lymphoid tyrosine phosphatase: the effect of zinc(II) ions and chelating ligand fragments on enzymatic activity” (Bioorg Med Chem Lett, 2014).
# The source made the active and inactive calls. The rule behind the calls is not given here.
# Legend:
# [1] = biological target: T1, Tyrosine-protein phosphatase non-receptor type 22 (Homo sapiens, UniProt Q9Y2R2); assay: Inhibition of LYP (unknown origin) using DiFMUP substrate incubated for 2 hrs
# T1 sequence (Q9Y2R2 whole entry): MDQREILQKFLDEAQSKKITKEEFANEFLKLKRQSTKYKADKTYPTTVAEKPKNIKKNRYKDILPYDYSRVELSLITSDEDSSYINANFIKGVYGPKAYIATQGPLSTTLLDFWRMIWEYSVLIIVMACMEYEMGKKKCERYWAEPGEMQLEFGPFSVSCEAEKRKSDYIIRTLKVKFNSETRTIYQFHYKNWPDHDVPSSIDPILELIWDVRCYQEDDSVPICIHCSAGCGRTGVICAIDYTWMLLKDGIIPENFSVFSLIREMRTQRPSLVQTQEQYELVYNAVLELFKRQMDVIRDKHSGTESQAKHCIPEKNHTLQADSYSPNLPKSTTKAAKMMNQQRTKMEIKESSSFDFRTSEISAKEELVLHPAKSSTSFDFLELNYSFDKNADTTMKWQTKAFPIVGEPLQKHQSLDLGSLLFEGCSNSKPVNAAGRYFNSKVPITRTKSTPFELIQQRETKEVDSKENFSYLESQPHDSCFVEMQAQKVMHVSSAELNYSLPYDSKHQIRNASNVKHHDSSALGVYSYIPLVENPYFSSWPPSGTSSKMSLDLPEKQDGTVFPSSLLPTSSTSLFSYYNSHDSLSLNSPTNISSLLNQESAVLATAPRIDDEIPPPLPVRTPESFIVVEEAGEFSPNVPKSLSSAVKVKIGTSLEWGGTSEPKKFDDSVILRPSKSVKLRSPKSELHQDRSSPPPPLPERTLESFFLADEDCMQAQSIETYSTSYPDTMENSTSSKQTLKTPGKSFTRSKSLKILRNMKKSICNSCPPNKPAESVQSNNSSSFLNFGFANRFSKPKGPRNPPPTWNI
# Summary of the method: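 LYP preincubated with inhibitor for 0, 30, 60 and 120 min before activity was read, without added zinc. IC50 came from the dose-response after the 2 h incubation.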
# [2] = biological target: T2, Tyrosine-protein phosphatase non-receptor type 1 (Homo sapiens) (UniProt P18031); assay: Inhibition of PTP1B (unknown origin)
# T2 sequence (whole entry): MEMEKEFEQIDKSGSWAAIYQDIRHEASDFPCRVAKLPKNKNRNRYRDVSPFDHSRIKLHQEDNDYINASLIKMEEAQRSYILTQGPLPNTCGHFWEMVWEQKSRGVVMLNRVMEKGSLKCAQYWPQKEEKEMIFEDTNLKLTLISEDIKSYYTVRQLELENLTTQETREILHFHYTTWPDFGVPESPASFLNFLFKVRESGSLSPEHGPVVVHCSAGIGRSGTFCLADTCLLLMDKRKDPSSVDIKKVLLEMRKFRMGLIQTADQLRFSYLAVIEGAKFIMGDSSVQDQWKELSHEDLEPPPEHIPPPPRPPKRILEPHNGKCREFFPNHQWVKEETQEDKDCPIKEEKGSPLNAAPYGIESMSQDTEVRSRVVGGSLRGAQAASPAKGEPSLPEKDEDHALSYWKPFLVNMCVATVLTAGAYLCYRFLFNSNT
# [3] = Inhibition of YopH (unknown origin)
# [4] = biological target: T3, Receptor-type tyrosine-protein phosphatase C (Homo sapiens) (UniProt P08575); assay: Inhibition of CD45 (unknown origin)
# T3 sequence (whole entry): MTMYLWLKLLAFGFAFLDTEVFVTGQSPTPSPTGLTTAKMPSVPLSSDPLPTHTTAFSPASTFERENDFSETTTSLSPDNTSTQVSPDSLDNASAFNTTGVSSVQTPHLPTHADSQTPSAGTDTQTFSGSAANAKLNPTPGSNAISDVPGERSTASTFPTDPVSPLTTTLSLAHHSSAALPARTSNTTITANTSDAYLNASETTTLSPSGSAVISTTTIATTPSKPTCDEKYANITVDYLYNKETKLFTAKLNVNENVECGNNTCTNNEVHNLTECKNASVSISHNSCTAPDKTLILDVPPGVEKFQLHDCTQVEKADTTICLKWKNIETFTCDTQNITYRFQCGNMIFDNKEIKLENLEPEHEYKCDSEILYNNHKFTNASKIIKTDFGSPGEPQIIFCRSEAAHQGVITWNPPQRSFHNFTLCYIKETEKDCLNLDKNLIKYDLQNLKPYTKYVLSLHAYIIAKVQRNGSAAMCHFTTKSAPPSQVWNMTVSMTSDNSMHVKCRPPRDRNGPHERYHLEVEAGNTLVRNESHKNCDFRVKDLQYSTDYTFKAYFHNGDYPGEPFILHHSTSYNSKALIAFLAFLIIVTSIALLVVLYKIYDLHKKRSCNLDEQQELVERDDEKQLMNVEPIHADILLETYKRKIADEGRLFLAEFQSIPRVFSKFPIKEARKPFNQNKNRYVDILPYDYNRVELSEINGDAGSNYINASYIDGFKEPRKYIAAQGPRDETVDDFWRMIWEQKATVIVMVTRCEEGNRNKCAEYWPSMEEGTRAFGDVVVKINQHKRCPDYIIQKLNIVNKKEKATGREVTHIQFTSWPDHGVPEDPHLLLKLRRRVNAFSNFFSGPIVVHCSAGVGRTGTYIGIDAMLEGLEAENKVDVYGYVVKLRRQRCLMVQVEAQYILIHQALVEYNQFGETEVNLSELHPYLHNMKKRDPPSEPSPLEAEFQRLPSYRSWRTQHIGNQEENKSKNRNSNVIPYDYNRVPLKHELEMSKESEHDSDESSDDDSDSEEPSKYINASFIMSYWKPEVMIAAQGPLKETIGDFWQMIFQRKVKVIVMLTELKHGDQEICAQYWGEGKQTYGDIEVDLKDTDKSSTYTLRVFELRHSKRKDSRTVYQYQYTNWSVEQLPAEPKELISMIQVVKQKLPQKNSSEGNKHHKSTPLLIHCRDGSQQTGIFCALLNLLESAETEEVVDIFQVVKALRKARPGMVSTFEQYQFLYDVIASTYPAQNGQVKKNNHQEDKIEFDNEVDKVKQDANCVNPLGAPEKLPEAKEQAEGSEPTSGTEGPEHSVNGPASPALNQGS
# [5] = biological target: T4, Tyrosine-protein phosphatase non-receptor type 22 (Homo sapiens) (UniProt Q9Y2R2); assay: Inhibition of LYP (unknown origin) incubated for 30 mins at 25 degC before addition of DiFMUP substrate in presence of 5 uM zinc acetate; conditions: TDE = time-dependent effect
# T4 sequence (whole entry): T1 sequence (Q9Y2R2 whole entry)
# Summary of the method: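 Fragment screen and follow-up dose-response run with 5 μM zinc acetate added to the LYP assay, alongside a parallel series without zinc.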
# [6] = biological target: T4, Tyrosine-protein phosphatase non-receptor type 22 (Homo sapiens); assay: Inhibition of LYP (unknown origin) at 20 to 100 uM incubated for 30 mins at 25 degC before addition of DiFMUP substrate
# [7] = biological target: T4, Tyrosine-protein phosphatase non-receptor type 22 (Homo sapiens); assay: Protection against 40 uM zinc-acetate-induced inhibition of LYP (unknown origin) at 80 uM incubated for 30 mins at 25 degC before addition of DiFMUP substrate
Compound,IC50 [1] [µM],inhibition [6],Activity [7],also measured
"O=C1C=Cc2ccccc2C1=O [1,2-NAPHTHOQUINONE]",1.1,–,–,–
Oc1ccc2ccccc2c1O,2.52,–,–,inhibition [2]: Active; inhibition [3]: Active; inhibition [4]: Active; inhibition [5]: tde
O=C1C=C(O)C(=O)c2ccccc21 [LAWSONE],5.6,–,–,–
c1ccc(CNCc2ccccn2)nc1,–,inactive,Active,–
O=C(O)c1cccc(C(=O)O)n1,–,inactive,Active,–
Oc1ccc(Cl)c2cccnc12,–,inactive,Active,–
